Assay results as given in ChEMBL document CHEMBL1157617, “A new class of naphthalimide-based antitumor agents that inhibit topoisomerase II and induce lysosomal membrane permeabilization and apoptosis” (J Med Chem, 2010).
Activity calls are given as the source filed them. No cut-off for these calls is given here.

system: HeLa; experiment: Induction of lysosomal membrane permeabilization in human HeLa cells assessed as acridine orange red fluorescence at 15 uM after 24 hrs by flow cytometry; format: functional; details: not given
In short: (§1)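 Each compound was tested at three concentrations on HeLa cells for 24 h. Adherent and floating cells were pooled and stained with 20 μg/mL acridine orange for 2 min at room temperature. Lysosomal rupture was scored by flow cytometry as percentage of cells with AO red fluorescence.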

SMILES	Activity [%]
CN(C)CCN1C(=O)c2cccc3cc(N)cc(c23)C1=O [AMONAFIDE]	77.27

system: HeLa; experiment: Induction of lysosomal membrane permeabilization in human HeLa cells assessed as acridine orange red fluorescence at 14 uM after 24 hrs by flow cytometry; format: functional; details: not given; in short: as §1

SMILES	Activity [%]
CCCCCCCCCCCCN1C(=O)c2cccc3c(NCCNCCN(C)C)ccc(c23)C1=O	94.85

system: HeLa; experiment: Induction of lysosomal membrane permeabilization in human HeLa cells assessed as acridine orange red fluorescence at 6 uM after 24 hrs by flow cytometry; format: functional; details: not given; in short: as §1

SMILES	Activity [%]
CCCCCCCCNc1ccc2c3c(cccc13)C(=O)N(CCCNCCN(C)C)C2=O	32.89

system: HeLa; experiment: Induction of lysosomal membrane permeabilization in human HeLa cells assessed as acridine orange red fluorescence at 4 uM after 24 hrs by flow cytometry; format: functional; details: not given; in short: as §1

SMILES	Activity [%]
CCCCCCCCNc1ccc2c3c(cccc13)C(=O)N(CCCNCCN(C)C)C2=O	84.5

system: HeLa; experiment: Cytotoxicity against human HeLa cells after 24 hrs by MTT assay; details: not given

SMILES	IC50 [µM]
CCCCCCCCCCCCN1C(=O)c2cccc3c(NCCNCCN(C)C)ccc(c23)C1=O	16.8
CCCCCCCCNc1ccc2c3c(cccc13)C(=O)N(CCCNCCN(C)C)C2=O	4.06
CN(C)CCN1C(=O)c2cccc3cc(N)cc(c23)C1=O [AMONAFIDE]	10.7

system: not listed separately; experiment: Cytotoxicity against human LS 174T cells after 24 hrs by MTT assay; details: LS174T

SMILES	IC50 [µM]
CCCCCCCCCCCCN1C(=O)c2cccc3c(NCCNCCN(C)C)ccc(c23)C1=O	18.6
CCCCCCCCNc1ccc2c3c(cccc13)C(=O)N(CCCNCCN(C)C)C2=O	9.16
CN(C)CCN1C(=O)c2cccc3cc(N)cc(c23)C1=O [AMONAFIDE]	20.3

system: Calf thymus DNA; experiment: Binding affinity to calf thymus DNA by fluorescent spectra analysis; format: nucleic-acid assay; details: Bos taurus
In short: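 Compounds at 10, 20, 30 and 50 μM in 20 mM Tris-HCl pH 7.4, with or without 100 μM CT DNA (no-DNA samples as control). Incubated 1 day in the dark at 25 °C. Fluorescence wavelength and intensity read at 25 °C. Scatchard binding constant calculated.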

SMILES	Kb [M⁻¹]
CN(C)CCN1C(=O)c2cccc3cc(N)cc(c23)C1=O [AMONAFIDE]	14300

system: HeLa; experiment: Induction of cytochrome c release into cytosol in human HeLa cells at IC50 concentration after 24 hrs by FITC/Hoechst soluble immunocytochemical staining; format: functional, cell-based; details: not given
In short: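 HeLa cells were treated 24 h at compound-specific concentrations, then fixed in 10% formaldehyde, permeabilized in 90% methanol and blocked with milk. Staining was rabbit anti-cytochrome c (1:500) then FITC goat anti-rabbit IgG (1:100), 1 h each at room temperature, with 2 μg/mL Hoechst 33258 as counterstain. Cytosolic green signal was imaged by confocal microscopy.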

SMILES	Activity
CCCCCCCCCCCCN1C(=O)c2cccc3c(NCCNCCN(C)C)ccc(c23)C1=O	Active
CCCCCCCCNc1ccc2c3c(cccc13)C(=O)N(CCCNCCN(C)C)C2=O	Active

system: HeLa; experiment: Induction of apoptosis in human HeLa cells assessed as viable cells at IC50 concentration after 24 hrs using annexin V/propidium iodide staining by flow cytometry; format: functional; details: not given
In short: (§2)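 HeLa cells, seeded at 1 × 10^6 per well, were treated for 24 h at a fixed concentration set per compound. Cells were washed in cold PBS and resuspended in binding buffer. Staining was annexin V-FITC at 4 °C in the dark for 15 min, then PI for 5 min. Quadrants were read by flow cytometry: live, early apoptotic, late apoptotic, damaged. Run three times.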

SMILES	Activity [%]
CCCCCCCCNc1ccc2c3c(cccc13)C(=O)N(CCCNCCN(C)C)C2=O	25.7

system: HeLa; experiment: Induction of lysosomal membrane permeabilization in human HeLa cells assessed as acridine orange red fluorescence at 2 uM after 24 hrs by flow cytometry; format: functional; details: not given; in short: as §1

SMILES	Activity [%]
CCCCCCCCNc1ccc2c3c(cccc13)C(=O)N(CCCNCCN(C)C)C2=O	83.13

system: HeLa; experiment: Induction of apoptosis in human HeLa cells assessed as early apoptotic cells at IC50 concentration after 24 hrs using annexin V/propidium iodide staining by flow cytometry; format: functional; details: not given; in short: as §2

SMILES	Activity [%]
CCCCCCCCCCCCN1C(=O)c2cccc3c(NCCNCCN(C)C)ccc(c23)C1=O	79.21
CCCCCCCCNc1ccc2c3c(cccc13)C(=O)N(CCCNCCN(C)C)C2=O	74.25

system: HeLa; experiment: Induction of lysosomal membrane permeabilization in human HeLa cells assessed as acridine orange red fluorescence at 5 uM after 24 hrs by flow cytometry; format: functional; details: not given; in short: as §1

SMILES	Activity [%]
CN(C)CCN1C(=O)c2cccc3cc(N)cc(c23)C1=O [AMONAFIDE]	112

system: Calf thymus DNA; experiment: Binding affinity to calf thymus DNA assessed as circular dichroism by CD spectroscopy; format: nucleic-acid assay; details: Bos taurus
In short: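 CT DNA (100 μM) with drug (20 μM) in 20 mM Tris-HCl pH 7.4. DNA concentration set by UV absorbance, A260/A280 above 1.8. CD spectrum recorded 200-400 nm in a 1 cm cell after shaking, thermal equilibration and buffer subtraction. Analysed over 230-300 nm.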

SMILES	Activity
CCCCCCCCCCCCN1C(=O)c2cccc3c(NCCNCCN(C)C)ccc(c23)C1=O	inactive
CCCCCCCCNc1ccc2c3c(cccc13)C(=O)N(CCCNCCN(C)C)C2=O	inactive

system: HL-60; experiment: Cytotoxicity against human HL60 cells after 72 hrs by MTT assay; format: functional, cell-based; details: HL-60, 24 h, in the assay text read “after 24 hrs” for “after 72 hrs”
In short: (§3)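 MTT viability assay on HeLa, HL-60, MCF-7, MKN45 and LS174 cells. MTT (500 μg/mL) was added for 4 h at 37 °C and formazan dissolved in DMSO; A570 was read. IC50 came from linear regression; experiments were done in triplicate.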

SMILES	IC50 [µM]
CCCCCCCCCCCCN1C(=O)c2cccc3c(NCCNCCN(C)C)ccc(c23)C1=O	6.63
CCCCCCCCNc1ccc2c3c(cccc13)C(=O)N(CCCNCCN(C)C)C2=O	2.67

biological target: DNA topoisomerase 2-alpha (Homo sapiens) (UniProt P11388); experiment: Inhibition of DNA topoisomerase 2-mediated kDNA decatenation at 100 uM; details: not given
In short: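 Cell-free topo II decatenation: 0.2 μg kDNA was incubated with HeLa-cell topo II extract and compound at 100 μM. The cleavage buffer contained 50 mM Tris-HCl pH 8.0, 120 mM KCl, 10 mM MgCl2, 1 mM ATP and 0.5 mM DTT. Reactions ran 15 min at 37 °C and were stopped with SDS. Products were resolved on 1% agarose and stained with ethidium bromide.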

Sequence of DNA topoisomerase 2-alpha (Homo sapiens) (P11388 whole entry): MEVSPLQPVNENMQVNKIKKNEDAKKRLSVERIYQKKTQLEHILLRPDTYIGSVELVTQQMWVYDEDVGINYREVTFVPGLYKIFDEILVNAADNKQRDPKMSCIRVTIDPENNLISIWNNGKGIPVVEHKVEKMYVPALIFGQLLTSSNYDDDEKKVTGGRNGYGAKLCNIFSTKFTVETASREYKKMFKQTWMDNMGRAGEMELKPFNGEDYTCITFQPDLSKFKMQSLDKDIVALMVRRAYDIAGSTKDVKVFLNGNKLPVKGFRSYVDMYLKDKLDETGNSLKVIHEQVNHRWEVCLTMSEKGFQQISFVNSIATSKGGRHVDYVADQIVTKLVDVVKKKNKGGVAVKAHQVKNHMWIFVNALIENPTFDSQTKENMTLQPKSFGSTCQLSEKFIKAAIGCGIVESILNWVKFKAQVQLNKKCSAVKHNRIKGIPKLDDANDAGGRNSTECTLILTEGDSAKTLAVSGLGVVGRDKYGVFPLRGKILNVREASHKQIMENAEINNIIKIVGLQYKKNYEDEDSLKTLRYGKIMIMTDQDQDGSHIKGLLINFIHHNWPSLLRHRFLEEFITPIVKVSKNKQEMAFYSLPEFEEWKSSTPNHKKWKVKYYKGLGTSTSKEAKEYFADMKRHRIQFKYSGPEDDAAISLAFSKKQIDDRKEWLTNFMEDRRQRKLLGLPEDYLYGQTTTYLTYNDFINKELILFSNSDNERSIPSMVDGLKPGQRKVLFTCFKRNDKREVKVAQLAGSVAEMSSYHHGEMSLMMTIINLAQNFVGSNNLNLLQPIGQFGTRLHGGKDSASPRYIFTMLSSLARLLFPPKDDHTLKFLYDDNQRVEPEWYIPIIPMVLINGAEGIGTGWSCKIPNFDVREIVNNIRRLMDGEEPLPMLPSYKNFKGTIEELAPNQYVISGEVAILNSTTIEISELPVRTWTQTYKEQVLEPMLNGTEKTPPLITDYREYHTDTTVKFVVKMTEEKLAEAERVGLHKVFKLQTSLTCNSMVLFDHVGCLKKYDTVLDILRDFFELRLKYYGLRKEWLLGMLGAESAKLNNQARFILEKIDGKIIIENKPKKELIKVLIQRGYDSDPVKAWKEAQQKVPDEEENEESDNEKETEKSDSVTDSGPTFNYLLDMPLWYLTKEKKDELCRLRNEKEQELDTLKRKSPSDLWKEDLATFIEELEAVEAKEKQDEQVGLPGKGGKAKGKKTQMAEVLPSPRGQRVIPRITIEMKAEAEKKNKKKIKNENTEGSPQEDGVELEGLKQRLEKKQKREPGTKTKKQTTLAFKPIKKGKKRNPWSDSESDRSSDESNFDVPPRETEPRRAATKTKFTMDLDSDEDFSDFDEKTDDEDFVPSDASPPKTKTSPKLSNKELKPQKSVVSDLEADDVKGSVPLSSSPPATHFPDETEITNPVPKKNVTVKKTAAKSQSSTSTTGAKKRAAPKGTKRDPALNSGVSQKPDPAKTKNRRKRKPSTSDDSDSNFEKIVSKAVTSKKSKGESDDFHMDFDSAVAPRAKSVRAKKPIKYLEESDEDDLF

SMILES	Activity
CCCCCCCCCCCCN1C(=O)c2cccc3c(NCCNCCN(C)C)ccc(c23)C1=O	Active
CCCCCCCCNc1ccc2c3c(cccc13)C(=O)N(CCCNCCN(C)C)C2=O	Active
CN(C)CCN1C(=O)c2cccc3cc(N)cc(c23)C1=O [AMONAFIDE]	Active

system: MKN-45; experiment: Cytotoxicity against human MKN45 cells after 24 hrs by MTT assay; details: MKN-45, 24 h

SMILES	IC50 [µM]
CCCCCCCCCCCCN1C(=O)c2cccc3c(NCCNCCN(C)C)ccc(c23)C1=O	11.8
CCCCCCCCNc1ccc2c3c(cccc13)C(=O)N(CCCNCCN(C)C)C2=O	14.8
CN(C)CCN1C(=O)c2cccc3cc(N)cc(c23)C1=O [AMONAFIDE]	> 50

system: MCF7; experiment: Cytotoxicity against human MCF7 cells after 72 hrs by MTT assay; format: functional, cell-based; details: MCF7, 24 h, in the assay text read “after 24 hrs” for “after 72 hrs”; in short: as §3

SMILES	IC50 [µM]
CCCCCCCCCCCCN1C(=O)c2cccc3c(NCCNCCN(C)C)ccc(c23)C1=O	4.52
CCCCCCCCNc1ccc2c3c(cccc13)C(=O)N(CCCNCCN(C)C)C2=O	2.41

system: HeLa; experiment: Induction of lysosomal membrane permeabilization in human HeLa cells assessed as acridine orange red fluorescence at 20 uM after 24 hrs by flow cytometry; format: functional; details: not given; in short: as §1

SMILES	Activity [%]
CCCCCCCCCCCCN1C(=O)c2cccc3c(NCCNCCN(C)C)ccc(c23)C1=O	88.49

system: Nucleic Acid; experiment: Induction of conformational changes in Escherichia coli pBR322 DNA assessed as DNA relaxation at 100 uM after 2 hrs by gel electrophoresis; format: nucleic-acid assay; details: not given
In short: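 pBR322 plasmid (200 ng) was incubated with compound at 100 μM in Tris-HCl pH 7.4 for 2 h at 37 °C. Samples ran on 1% agarose and were stained with ethidium bromide; supercoiled versus relaxed forms were judged from gel migration.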

SMILES	Activity
CCCCCCCCCCCCN1C(=O)c2cccc3c(NCCNCCN(C)C)ccc(c23)C1=O	inactive
CCCCCCCCNc1ccc2c3c(cccc13)C(=O)N(CCCNCCN(C)C)C2=O	inactive

system: HeLa; experiment: Induction of lysosomal membrane permeabilization in human HeLa cells assessed as acridine orange red fluorescence at 17 uM after 24 hrs by flow cytometry; format: functional; details: not given; in short: as §1

SMILES	Activity [%]
CCCCCCCCCCCCN1C(=O)c2cccc3c(NCCNCCN(C)C)ccc(c23)C1=O	93.5

system: HeLa; experiment: Induction of apoptosis in human HeLa cells assessed as damaged cells at IC50 concentration after 24 hrs using annexin V/propidium iodide staining by flow cytometry; format: functional; details: in the assay text read “late apoptotic cells” for “damaged cells”; in short: as §2

SMILES	Activity [%]
CCCCCCCCCCCCN1C(=O)c2cccc3c(NCCNCCN(C)C)ccc(c23)C1=O	20.72

system: HeLa; experiment: Induction of lysosomal membrane permeabilization in human HeLa cells assessed as acridine orange red fluorescence at 10 uM after 24 hrs by flow cytometry; format: functional; details: not given; in short: as §1

SMILES	Activity [%]
CN(C)CCN1C(=O)c2cccc3cc(N)cc(c23)C1=O [AMONAFIDE]	10
